Experimental data reported in ChEMBL document CHEMBL1142699 (J Med Chem, 2005).
Active and inactive are the calls of the source. The rule behind the calls is not given here. Numbered stars: 1 amine (or outer) side, 2 acyl side, 3 side chain; on linkers, the order of the positions; unused ones are H or OH. Square brackets hold non-standard residues; d marks the D form. Peptide text beside a SMILES is read from it. X1 = N[C@@H](Cc1ccccc1)CN(CC(=O)[*:2])[*:1]; Phe(4-F) = N[C@@H](Cc1ccc(F)cc1)C(=O)O

How the values were obtained:
[1] = target: Nociceptin receptor (Cavia porcellus) (UniProt P47748); assay: Maximal inhibition of electrically evoked contraction of guinea pig ileum at 10 uM; assay type: functional, tissue-based
Sequence of Nociceptin receptor (Cavia porcellus) (P47748 whole entry): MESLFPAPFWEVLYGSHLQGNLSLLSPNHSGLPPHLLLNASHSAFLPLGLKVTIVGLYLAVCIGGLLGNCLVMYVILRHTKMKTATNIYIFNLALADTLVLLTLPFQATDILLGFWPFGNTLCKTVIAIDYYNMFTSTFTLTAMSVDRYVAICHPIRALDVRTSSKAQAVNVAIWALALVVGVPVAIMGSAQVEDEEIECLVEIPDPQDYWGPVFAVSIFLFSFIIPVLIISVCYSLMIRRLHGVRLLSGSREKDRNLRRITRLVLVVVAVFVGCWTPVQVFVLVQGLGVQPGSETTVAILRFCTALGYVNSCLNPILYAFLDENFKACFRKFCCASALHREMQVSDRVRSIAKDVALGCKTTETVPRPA

[2] = target: Nociceptin receptor (Cavia porcellus) (UniProt P47748); assay: Inhibition of electrically evoked contraction of guinea pig ileum at 10 uM; assay type: functional, tissue-based
[3] = target: Nociceptin receptor (Cavia porcellus) (UniProt P47748); assay: Antagonistic potency against N/OFQ in electrically evoked contractions of guinea pig ileum at 10 uM; assay type: functional, tissue-based
[4] = target: Nociceptin receptor (Mus musculus) (UniProt P35377); assay: Antagonistic potency against N/OFQ in electrically evoked contraction of mouse vas deferens at 10 uM; assay type: functional, tissue-based
Sequence of Nociceptin receptor (Mus musculus) (P35377 whole entry): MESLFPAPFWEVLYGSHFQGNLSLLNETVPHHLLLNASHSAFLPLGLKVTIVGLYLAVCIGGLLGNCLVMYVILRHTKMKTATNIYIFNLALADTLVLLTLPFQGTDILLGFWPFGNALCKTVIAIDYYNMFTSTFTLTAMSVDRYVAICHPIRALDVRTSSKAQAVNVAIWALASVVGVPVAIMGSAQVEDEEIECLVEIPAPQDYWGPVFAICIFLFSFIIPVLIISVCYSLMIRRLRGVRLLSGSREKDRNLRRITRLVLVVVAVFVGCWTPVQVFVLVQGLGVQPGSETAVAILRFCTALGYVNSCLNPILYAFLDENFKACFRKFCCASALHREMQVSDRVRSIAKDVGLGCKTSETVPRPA
Outline: (§1)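 Male Swiss mice (25-30 g). Vas deferens in 5 mL baths of Mg2+-free Krebs at 33 °C, 0.3 g tension, field-stimulated with supramaximal 1 ms pulses at 0.05 Hz, isotonic recording.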

[5] = target: Nociceptin receptor (Mus musculus) (UniProt P35377); assay: Maximal inhibition of electrically evoked contraction of mouse vas deferens at 10 uM; assay type: functional, tissue-based
[6] = target: Nociceptin receptor (Mus musculus) (UniProt P35377); assay: (§2) Inhibition of electrically evoked contraction of mouse vas deferens; assay type: functional
Outline: (§3)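 Vas deferens from male Swiss mice (25-30 g), in Mg2+-free Krebs at 33 °C under 0.3 g resting tension. Field-stimulated with 1 ms supramaximal pulses at 0.05 Hz; twitches recorded isotonically. After ~1 h equilibration, cumulative concentration-response curves in 0.5 log steps. […] 5-8 experiments.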

Nociceptin receptor [7] = target: T1, Nociceptin receptor (Homo sapiens, UniProt P41146); assay: Receptor binding affinity for recombinant human N/OFQ peptide receptor (NOP) expressed in chinese hamster ovary cells; assay type: cell-based, CHO
T1 sequence (P41146 whole entry): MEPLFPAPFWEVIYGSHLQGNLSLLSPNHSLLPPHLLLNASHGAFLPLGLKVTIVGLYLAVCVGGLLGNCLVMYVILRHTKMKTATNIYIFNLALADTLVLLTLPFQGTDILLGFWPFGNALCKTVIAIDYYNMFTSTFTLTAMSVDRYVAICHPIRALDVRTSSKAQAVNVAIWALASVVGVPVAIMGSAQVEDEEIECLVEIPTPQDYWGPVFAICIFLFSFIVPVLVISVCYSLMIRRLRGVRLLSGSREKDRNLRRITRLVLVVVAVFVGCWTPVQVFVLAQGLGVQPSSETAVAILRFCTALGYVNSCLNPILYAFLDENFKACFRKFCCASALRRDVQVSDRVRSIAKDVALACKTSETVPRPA

Nociceptin receptor [8] = target: T1, Nociceptin receptor; assay: Agonist potency against GTPgammaS binding in CHO cell membranes expressing the human NOP receptor (CHOhNOP)
Nociceptin receptor [9] = target: T1, Nociceptin receptor; assay: Inhibition of forskolin stimulated cAMP levels in CHO cells expressing the human NOP receptor (CHOhNOP)
Nociceptin receptor [10] = target: Nociceptin receptor (Mus musculus, UniProt P35377); assay: as §2; assay type: functional; outline: as §3
Sequence of Nociceptin receptor (Mus musculus, UniProt P35377) (P35377 whole entry): as the sequence (P35377 whole entry) above

[11] = target: Nociceptin receptor (Mus musculus) (UniProt P35377); assay: Inhibition of electrically evoked contraction of mouse vas deferens; Effect evident only in some tissues; assay type: functional; conditions: filed as agonist
[12] = target: Nociceptin receptor (Cavia porcellus) (UniProt P47748); assay: Antagonistic potency against N/OFQ in electrically evoked contractions of guinea pig ileum at 1 uM; assay type: functional, tissue-based
[13] = target: Nociceptin receptor (Mus musculus) (UniProt P35377); assay: Maximal inhibition of electrically evoked contraction of mouse vas deferens; Effect evident only in some tissues; assay type: functional; conditions: filed as agonist
[14] = target: Nociceptin receptor (Cavia porcellus) (UniProt P47748); assay: Maximal inhibition of electrically evoked contraction of guinea pig ileum; Effect evident only in some tissues; assay type: functional, tissue-based; conditions: filed as agonist
[15] = target: Nociceptin receptor (Cavia porcellus) (UniProt P47748); assay: Inhibition of electrically evoked contraction of guinea pig ileum; Effect evident only in some tissues; assay type: functional, tissue-based; conditions: filed as agonist
[16] = target: Nociceptin receptor (Mus musculus) (UniProt P35377); assay: Antagonistic potency against N/OFQ in electrically evoked contraction of mouse vas deferens at 1 uM; assay type: functional, tissue-based; outline: as §1
[17] = target: Nociceptin receptor (Mus musculus) (UniProt P35377); assay: Inhibition of electrically evoked contraction of mouse vas deferens at 10 uM; assay type: functional
Nociceptin receptor [18] = target: T1, Nociceptin receptor; assay: Inhibition of forskolin stimulated cAMP levels in CHO […] expressing the human NOP receptor (CHOhNOP); assay type: functional, cell-based
Nociceptin receptor [19] = target: T1, Nociceptin receptor; conditions: CHO
Nociceptin receptor [20] = target: T1, Nociceptin receptor; assay: Agonist potency against GTPgammaS binding in CHO cell membranes expressing the human NOP receptor (CHOhNOP) at 0.1 uM
Outline: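 CHOhNOP membranes (20 µg) incubated 1 h at 30 °C with gentle shaking in 50 mM Tris-HCl, 1 mM MgCl2, 100 mM NaCl, 0.2 mM EGTA, 1 mg/mL BSA, 150 µM bacitracin, 10 µM peptidase inhibitors, 100 µM GDP, 150 pM GTPγ[35S]. Nonspecific binding with 10 µM GTPγS; vacuum filtration. Data as stimulation factors (ligand/basal specific DPM); pEC50 derived.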

Nociceptin receptor [21] = target: T1, Nociceptin receptor; assay: Antagonistic potency against N/OFQ induced GTPgammaS binding to human NOP receptor expressed in CHO cell membranes at 0.1 uM; assay type: functional
Nociceptin receptor [22] = target: T1, Nociceptin receptor; assay: Agonist potency against GTPgammaS binding in CHO cell membranes expressing human NOP receptor (CHOhNOP)
Outline: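 Membranes from CHO cells stably expressing human NOP, homogenized in 50 mM Tris-HCl/0.2 mM EGTA. 20 µg homogenate, 1 h at 30 °C. Buffer: Tris-HCl, 1 mM MgCl2, 100 mM NaCl, 0.2 mM EGTA, BSA, bacitracin, 10 µM peptidase inhibitors, 100 µM GDP, 150 pM GTPγ[35S]. Nonspecific binding defined with 10 µM GTPγS.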

Row | SMILES | Emax [1] | Log EC50 [2] | Emax [5] | Ki (Nociceptin receptor [7]) [nM] | EC50 (Nociceptin receptor [8]) [nM] | EC50 (Nociceptin receptor [9]) [nM] | Activity [11] | pKb [12] | Emax [13] | Emax [14] | Log EC50 [15] | pKb [16] | further results
1 | CC(C)C[C@H](NC(=O)[C@H](CCCCN)NC(=O)[C@H](CCCN=C(N)N)NC(=O)[C@H](C)NC(=O)[C@H](CO)NC(=O)[C@H](CCCCN)NC(=O)[C@H](CCCN=C(N)N)NC(=O)[C@H](C)NC(=O)CNC(=O)[C@@H](NC(=O)[C@H](Cc1ccccc1)NC(=O)CNC(=O)CNC(=O)CNCc1ccccc1)[C@@H](C)O)C(=O)N[C@@H](C)C(=O)N[C@@H](CC(N)=O)C(=O)N[C@@H](CCC(N)=O)C(N)=O | inactive | inactive | inactive |  |  |  |  |  |  |  |  |  | pKb [3]: 6.21; pKb [4]: 6.07; Log EC50 [6]: inactive
2 | C[C@H](NC(=O)CNC(=O)[C@@H](NC(=O)[C@H](Cc1ccc(F)cc1)NC(=O)CNC(=O)CNC[C@@H](N)Cc1ccccc1)[C@@H](C)O)C(=O)N[C@@H](CCCN=C(N)N)C(=O)N[C@@H](CCCCN)C(=O)N[C@@H](CO)C(=O)N[C@@H](C)C(=O)N[C@@H](CCCN=C(N)N)C(=O)N[C@@H](CCCCN)C(=O)N[C@@H](CCCN=C(N)N)C(=O)N[C@@H](CCCCN)C(=O)N[C@@H](CC(N)=O)C(=O)N[C@@H](CCC(N)=O)C(N)=O (H-[X1]G[Phe(4-F)]TGARKSARKRKNQ-NH2) |  |  |  | 0.02 | 0.209 | 0.302 |  |  |  |  |  |  | EC50 (Nociceptin receptor [10]): 1.02 nM
3 | CC(C)C[C@H](NC(=O)[C@H](CCCCN)NC(=O)[C@H](CCCN=C(N)N)NC(=O)[C@H](C)NC(=O)[C@H](CO)NC(=O)[C@H](CCCCN)NC(=O)[C@H](CCCN=C(N)N)NC(=O)[C@H](C)NC(=O)CNC(=O)[C@@H](NC(=O)[C@H](Cc1ccc(F)cc1)NC(=O)CNC(=O)CNC[C@@H](N)Cc1ccccc1)[C@@H](C)O)C(=O)N[C@@H](C)C(=O)N[C@@H](CC(N)=O)C(=O)N[C@@H](CCC(N)=O)C(N)=O (H-[X1]G[Phe(4-F)]TGARKSARKLANQ-NH2) |  |  |  | 0.0479 | 0.813 | 0.479 | Agonist | 8.32 | Agonist | Agonist | Agonist | 7.9 | 
4 | CC(C)C[C@H](NC(=O)[C@H](CCCCN)NC(=O)[C@H](CCCN=C(N)N)NC(=O)[C@H](C)NC(=O)[C@H](CO)NC(=O)[C@H](CCCCN)NC(=O)[C@H](CCCN=C(N)N)NC(=O)[C@H](C)NC(=O)CNC(=O)[C@@H](NC(=O)[C@H](Cc1ccccc1)NC(=O)CNC(=O)CNC[C@@H](N)Cc1ccccc1)[C@@H](C)O)C(=O)N[C@@H](C)C(=O)N[C@@H](CC(N)=O)C(=O)N[C@@H](CCC(N)=O)C(N)=O (H-[X1]GFTGARKSARKLANQ-NH2) |  |  |  | 0.129 | 5.25 | 0.759 | Agonist | 6.65 | Agonist | Agonist | Agonist | 7.17 | 
5 | C[C@H](NC(=O)CNC(=O)[C@@H](NC(=O)[C@H](Cc1ccccc1)NC(=O)CNC(=O)CNC(=O)CNCc1ccccc1)[C@@H](C)O)C(=O)N[C@@H](CCCN=C(N)N)C(=O)N[C@@H](CCCCN)C(=O)N[C@@H](CO)C(=O)N[C@@H](C)C(=O)N[C@@H](CCCN=C(N)N)C(=O)N[C@@H](CCCCN)C(=O)N[C@@H](CCCN=C(N)N)C(=O)N[C@@H](CCCCN)C(=O)N[C@@H](CC(N)=O)C(=O)N[C@@H](CCC(=O)N(N)N)C(=O)NN | inactive | inactive | inactive |  |  |  |  | 6.79 |  |  |  | 7.24 | Log EC50 [17]: inactive; Log EC50 (Nociceptin receptor [18]): inactive; pKb (Nociceptin receptor [19]): 7.11; Log EC50 (Nociceptin receptor [20]): inactive; pKb (Nociceptin receptor [21]): 9.13
6 | C[C@H](NC(=O)CNC(=O)[C@@H](NC(=O)[C@H](Cc1ccc(F)cc1)NC(=O)CNC(=O)CNC(=O)CNCc1ccccc1)[C@@H](C)O)C(=O)N[C@@H](CCCN=C(N)N)C(=O)N[C@@H](CCCCN)C(=O)N[C@@H](CO)C(=O)N[C@@H](C)C(=O)N[C@@H](CCCN=C(N)N)C(=O)N[C@@H](CCCCN)C(=O)N[C@@H](CCCN=C(N)N)C(=O)N[C@@H](CCCCN)C(=O)N[C@@H](CC(N)=O)C(=O)N[C@@H](CCC(N)=O)C(N)=O |  |  |  | 0.0251 |  | 4.9 |  |  |  |  |  |  | EC50 (Nociceptin receptor [22]): 0.407 nM
